In ChEMBL document CHEMBL1156676, “Peptidyl 3-substituted 1-hydroxyureas as isosteric analogues of succinylhydroxamate MMP inhibitors” (Eur J Med Chem, 2008):
Where a SMILES comes first, the peptide text is derived from it. The star is where a group is joined. Cbz = O=C(OCc1ccccc1)*

Experiments:
Matrilysin = target: T1, Matrilysin (Homo sapiens, UniProt P09237); assay: Inhibition of human recombinant MMP7
T1 sequence (P09237 whole entry): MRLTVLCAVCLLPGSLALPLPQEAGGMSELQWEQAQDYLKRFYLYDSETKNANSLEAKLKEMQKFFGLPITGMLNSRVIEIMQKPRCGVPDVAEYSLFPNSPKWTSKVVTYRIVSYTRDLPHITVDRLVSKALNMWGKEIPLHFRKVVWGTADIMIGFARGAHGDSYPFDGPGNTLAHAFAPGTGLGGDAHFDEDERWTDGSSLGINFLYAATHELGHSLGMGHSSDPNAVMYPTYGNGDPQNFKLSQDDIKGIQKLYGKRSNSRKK
Procedure, shortened: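 MMP-7 proenzyme was APMA-activated (1 mM, 1 h, 37 °C), final 2.4 nM. Incubated 4 h at 25 °C with inhibitor at seven concentrations in Tris 50 mM pH 7.5/NaCl 150 mM/CaCl2 10 mM/Brij 35 0.05%/DMSO 1%. Cleavage of Mca-Lys-Pro-Leu-Gly-Leu-Dpa-Ala-Arg-NH2 was followed fluorimetrically (325/400 nm) every 15 s over 20 min, triplicate.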

[1] = target: Matrix metalloproteinase-9 (Homo sapiens, UniProt P14780); assay: Inhibition of human recombinant MMP9
Procedure, shortened: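 Pro-MMP-9 activated with APMA 1 mM, 1 h, 37 °C, used at 2.7 nM final. Preincubated 4 h at 25 °C with seven inhibitor concentrations in Tris 50 mM pH 7.5, NaCl 150 mM, CaCl2 10 mM, Brij 35 0.05%, DMSO 1%. Hydrolysis of Mca-Lys-Pro-Leu-Gly-Leu-Dpa-Ala-Arg-NH2 monitored by fluorescence (325/400 nm) every 15 s for 20 min, triplicate.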

[2] = target: 72 kDa type IV collagenase (Homo sapiens, UniProt P08253); assay: Inhibition of human recombinant MMP2
Interstitial collagenase = target: T2, Interstitial collagenase (Homo sapiens, UniProt P03956); assay: Inhibition of human recombinant MMP1
T2 sequence (P03956 whole entry): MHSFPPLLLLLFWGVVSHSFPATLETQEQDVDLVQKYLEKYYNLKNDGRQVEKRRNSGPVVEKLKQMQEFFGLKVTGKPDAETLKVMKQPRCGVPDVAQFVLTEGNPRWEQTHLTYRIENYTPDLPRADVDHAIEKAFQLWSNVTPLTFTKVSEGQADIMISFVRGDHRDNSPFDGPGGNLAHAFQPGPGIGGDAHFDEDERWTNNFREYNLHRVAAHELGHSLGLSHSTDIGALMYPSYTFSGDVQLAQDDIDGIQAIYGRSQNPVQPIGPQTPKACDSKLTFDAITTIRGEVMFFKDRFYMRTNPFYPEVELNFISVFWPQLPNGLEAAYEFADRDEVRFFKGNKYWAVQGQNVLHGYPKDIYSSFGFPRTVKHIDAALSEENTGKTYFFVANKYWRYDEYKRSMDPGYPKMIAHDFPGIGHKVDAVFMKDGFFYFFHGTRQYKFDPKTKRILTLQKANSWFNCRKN

Stromelysin-1 = Stromelysin-1 (Homo sapiens, UniProt P08254); assay: Inhibition of human recombinant MMP3
Neutrophil collagenase = Neutrophil collagenase (Homo sapiens, UniProt P22894); assay: Inhibition of human recombinant MMP8
Chain of Neutrophil collagenase (P22894 whole entry): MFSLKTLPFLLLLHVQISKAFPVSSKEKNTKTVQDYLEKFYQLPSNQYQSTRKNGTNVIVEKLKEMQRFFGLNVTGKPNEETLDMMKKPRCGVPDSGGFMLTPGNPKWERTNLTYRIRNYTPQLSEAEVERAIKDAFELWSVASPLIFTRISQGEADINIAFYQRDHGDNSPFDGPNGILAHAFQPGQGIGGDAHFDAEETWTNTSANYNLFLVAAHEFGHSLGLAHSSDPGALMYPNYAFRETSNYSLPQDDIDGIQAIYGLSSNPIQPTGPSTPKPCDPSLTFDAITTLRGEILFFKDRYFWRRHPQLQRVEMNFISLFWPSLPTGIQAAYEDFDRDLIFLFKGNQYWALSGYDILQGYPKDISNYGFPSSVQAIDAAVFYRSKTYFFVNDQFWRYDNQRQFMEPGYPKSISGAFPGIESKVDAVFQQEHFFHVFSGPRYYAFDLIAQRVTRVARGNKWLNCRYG

Chain of 72 kDa type IV collagenase (P08253 whole entry): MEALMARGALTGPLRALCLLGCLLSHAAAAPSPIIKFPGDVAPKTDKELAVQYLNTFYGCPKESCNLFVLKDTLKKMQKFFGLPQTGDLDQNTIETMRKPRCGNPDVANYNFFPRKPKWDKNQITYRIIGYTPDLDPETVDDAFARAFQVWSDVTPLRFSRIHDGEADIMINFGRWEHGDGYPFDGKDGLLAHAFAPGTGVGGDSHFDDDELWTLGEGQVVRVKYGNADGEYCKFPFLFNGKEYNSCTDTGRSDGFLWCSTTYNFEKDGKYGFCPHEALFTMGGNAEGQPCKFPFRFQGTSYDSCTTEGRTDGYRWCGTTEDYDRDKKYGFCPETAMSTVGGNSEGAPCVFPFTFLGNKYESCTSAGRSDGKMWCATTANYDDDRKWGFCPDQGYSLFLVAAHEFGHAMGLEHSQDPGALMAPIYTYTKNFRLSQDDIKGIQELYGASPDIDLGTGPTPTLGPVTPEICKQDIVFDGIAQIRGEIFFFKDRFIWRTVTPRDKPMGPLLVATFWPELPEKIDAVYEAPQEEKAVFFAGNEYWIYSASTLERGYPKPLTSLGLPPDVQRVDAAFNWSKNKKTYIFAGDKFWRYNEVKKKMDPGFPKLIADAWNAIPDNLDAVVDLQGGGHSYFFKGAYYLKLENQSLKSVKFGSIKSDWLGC
Chain of Stromelysin-1 (P08254 whole entry): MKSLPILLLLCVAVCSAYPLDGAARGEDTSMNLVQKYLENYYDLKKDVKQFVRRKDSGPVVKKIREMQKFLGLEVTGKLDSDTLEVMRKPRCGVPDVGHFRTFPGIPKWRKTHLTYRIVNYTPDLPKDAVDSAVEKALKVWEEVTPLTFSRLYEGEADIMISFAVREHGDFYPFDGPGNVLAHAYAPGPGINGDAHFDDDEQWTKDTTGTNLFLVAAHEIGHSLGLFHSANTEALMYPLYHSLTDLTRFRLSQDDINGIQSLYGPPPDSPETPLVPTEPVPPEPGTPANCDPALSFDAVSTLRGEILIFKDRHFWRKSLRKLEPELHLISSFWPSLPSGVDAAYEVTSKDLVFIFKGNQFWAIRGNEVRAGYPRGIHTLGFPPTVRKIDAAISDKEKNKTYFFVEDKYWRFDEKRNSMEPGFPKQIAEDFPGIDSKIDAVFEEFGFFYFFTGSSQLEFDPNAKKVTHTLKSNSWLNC
Chain of Matrix metalloproteinase-9 (P14780 whole entry): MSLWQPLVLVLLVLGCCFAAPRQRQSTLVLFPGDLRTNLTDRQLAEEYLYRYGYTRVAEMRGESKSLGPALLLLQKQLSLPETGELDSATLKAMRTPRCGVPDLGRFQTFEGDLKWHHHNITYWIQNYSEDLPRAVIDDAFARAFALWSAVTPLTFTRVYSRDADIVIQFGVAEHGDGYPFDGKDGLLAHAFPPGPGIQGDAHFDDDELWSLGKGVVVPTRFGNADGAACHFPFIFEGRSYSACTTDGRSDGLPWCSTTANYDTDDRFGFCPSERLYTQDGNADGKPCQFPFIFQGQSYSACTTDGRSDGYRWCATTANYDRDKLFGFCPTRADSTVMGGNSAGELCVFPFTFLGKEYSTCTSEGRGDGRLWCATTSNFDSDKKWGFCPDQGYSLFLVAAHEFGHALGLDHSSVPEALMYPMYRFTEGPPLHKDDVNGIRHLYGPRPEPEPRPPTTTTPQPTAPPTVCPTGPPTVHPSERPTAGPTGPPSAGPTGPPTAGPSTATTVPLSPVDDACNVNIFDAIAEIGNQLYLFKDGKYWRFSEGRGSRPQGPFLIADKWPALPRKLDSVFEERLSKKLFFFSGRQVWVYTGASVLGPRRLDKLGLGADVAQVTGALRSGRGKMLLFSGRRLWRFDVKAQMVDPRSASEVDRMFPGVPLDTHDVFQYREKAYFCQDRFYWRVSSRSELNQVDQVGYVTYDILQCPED

| Structure (SMILES) | IC50 (Matrilysin) [µM] | IC50 [1] [µM] | IC50 [2] [µM] | IC50 (Interstitial collagenase) [µM] | IC50 (Stromelysin-1) [µM] | IC50 (Neutrophil collagenase) [µM] |
| --- | --- | --- | --- | --- | --- | --- |
| CNC(=O)[C@H](Cc1ccccc1)NC(=O)[C@@H](CC(=O)NO)CC(C)C | 0.0083 | 0.00038 | – | – | – | – |
| CNC(=O)[C@H](Cc1ccccc1)NC(=O)[C@@H](N)CC(C)C | > 300 | > 300 | > 300 | – | – | – |
| CNC(=O)[C@H](Cc1ccccc1)NC(=O)[C@@H](CC(C)C)NC(=O)NO | > 300 | 200 | > 300 | > 300 | > 300 | 150 |
| CNC(=O)[C@H](Cc1ccccc1)NC(=O)[C@H](CC(=O)NO)CC(C)C | 4.1 | 0.15 | – | – | – | – |
| CNC(=O)[C@H](Cc1ccccc1)NC(=O)[C@H](CC(C)C)NC(=O)NO | > 300 | 20 | 60 | 270 | > 300 | 70 |
| CNC(=O)[C@H](Cc1ccccc1)NC(=O)[C@H](N)CC(C)C | > 300 | > 300 | > 300 | > 300 | > 300 | > 300 |
| COC(=O)[C@H](Cc1ccccc1)NC(=O)[C@H](CC(C)C)NC(=O)OCc1ccccc1 (Cbz-Leu-Phe-OMe) | > 300 | > 300 | > 300 | > 300 | > 300 | > 300 |
